Results: ChEMBL document CHEMBL3286120, “Design and synthesis of novel soluble 2,5-diketopiperazine derivatives as potential anticancer agents” (Eur J Med Chem, 2014)

Legend:
NCI-H1975 = assay: Cytotoxicity against human NCI-H1975 cells assessed as reduction in cell viability after 72 hrs by CCK8 assay; assay type: functional, cell-based
In short: (§1)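 Cells kept in RPMI or DMEM with 10% FBS and 1% penicillin/streptomycin at 37 °C in 5% CO2. Seeded at 400-800 cells/well in 384-well plates and exposed to varying compound concentrations, with solution-only control, for 72 h. CCK8 reagent added, then absorbance read at 450 nm. Plinabulin and TSA were positive controls. Mean SD of three experiments.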

[1] = Cytotoxicity against human BGC823 cells assessed as reduction in cell viability after 72 hrs by CCK8 assay; assay type: functional, cell-based, BGC-823; in short: as §1
HeLa = assay: Cytotoxicity against human HeLa cells assessed as reduction in cell viability after 72 hrs by CCK8 assay; assay type: functional, cell-based; in short: as §1
[2] = Cytotoxicity against human HuH7 cells assessed as reduction in cell viability after 72 hrs by CCK8 assay; assay type: functional, cell-based, Huh-7; in short: as §1
MCF7 = assay: Cytotoxicity against human MCF7 cells assessed as reduction in cell viability after 72 hrs by CCK8 assay; assay type: functional, cell-based; in short: as §1
A549 = assay: Cytotoxicity against human A549 cells assessed as reduction in cell viability after 72 hrs by CCK8 assay; assay type: functional, cell-based; in short: as §1
HL-60 = assay: Cytotoxicity against human HL60 cells assessed as reduction in cell viability after 72 hrs by CCK8 assay; assay type: functional, cell-based; in short: as §1
K562 = assay: Cytotoxicity against human K562 cells assessed as reduction in cell viability after 72 hrs by CCK8 assay; assay type: functional, cell-based; in short: as §1
U-937 = assay: Cytotoxicity against human U937 cells assessed as reduction in cell viability after 72 hrs by CCK8 assay; assay type: functional, cell-based; in short: as §1
MOLT-4 = assay: Cytotoxicity against human MOLT4 cells assessed as reduction in cell viability after 72 hrs by CCK8 assay; assay type: functional, cell-based; in short: as §1
[3] = Homo sapiens, NCI-H1975, 72 h, read-out: IC50
[4] = Homo sapiens, MCF7, 72 h, read-out: IC50
[5] = Homo sapiens, A549, 72 h, read-out: IC50
[6] = Homo sapiens, HL-60, 72 h, read-out: IC50
[7] = Homo sapiens, K562, 72 h, read-out: IC50
[8] = Homo sapiens, U-937, 72 h, read-out: IC50
[9] = Homo sapiens, BGC-823, 72 h, read-out: IC50
[10] = Homo sapiens, HeLa, 72 h, read-out: IC50
[11] = Homo sapiens, Huh-7, 72 h, read-out: IC50
[12] = Homo sapiens, MOLT-4, 72 h, read-out: IC50

| Structure (SMILES) | IC50 (NCI-H1975; [3]) [µM] | IC50 ([1]; bgc-823) | IC50 (HeLa; hela) | IC50 ([2]; huh-7) | IC50 (MCF7; [4]) [µM] | IC50 (A549; [5]) [µM] | IC50 (HL-60; [6]) [µM] | IC50 (K562; [7]) [µM] | IC50 (U-937; [8]) [µM] | IC50 [1, 9] [µM] | IC50 (HeLa; [10]) [µM] | IC50 [2, 11] [µM] | IC50 (NCI-H1975; nci-h1975) | IC50 (A549; a549) | IC50 (MOLT-4; [12]) [µM] | IC50 (MCF7; mcf7) | IC50 (HL-60; hl-60) | IC50 (K562; k562) | IC50 (MOLT-4; molt-4) | IC50 (U-937; u-937) |
| --- | --- | --- | --- | --- | --- | --- | --- | --- | --- | --- | --- | --- | --- | --- | --- | --- | --- | --- | --- | --- |
| COc1ccccc1/C=c1/[nH]c(=O)/c(=C\c2ccccc2OC)n(C)c1=O | 16.9 | Not Active | Not Active | Not Active | 9 | 7 | 16.2 | 2.2 | 1.5 |  |  |  |  |  |  |  |  |  |  |  |
| COc1ccccc1/C=c1\c(=O)[nH]/c(=C/c2ccccc2Cl)c(=O)n1C | 0.2 |  |  |  | 0.2 | 0.3 | 0.2 | 0.11 | 0.1 | 0.3 | 0.3 | 0.3 |  |  |  |  |  |  |  |  |
| C=CCn1c(=O)/c(=C\c2cc(Br)ccc2F)[nH]c(=O)/c1=C\c1ccccc1OC |  | Not Active |  | Not Active | 28.1 |  | 17.4 | 5.1 | 4.7 |  | 34.6 |  | Not Active | Not Active | 12.9 |  |  |  |  |  |
| C=CCn1c(=O)/c(=C\c2ccc(C)cc2)[nH]c(=O)/c1=C\c1ccccc1OC |  | Not Active | Not Active | Not Active |  |  |  |  |  |  |  |  | Not Active | Not Active |  | Not Active | Not Active | Not Active | Not Active | Not Active |
| C=CCn1c(=O)/c(=C\c2cccc(C)c2)[nH]c(=O)/c1=C\c1ccccc1OC | 32.8 |  |  |  | 20.7 | 22.7 | 16.7 | 8.8 | 5.1 | 20.4 | 19.3 | 21.4 |  |  | 16 |  |  |  |  |  |
| CC(C)(C)c1[nH]cnc1/C=c1\[nH]c(=O)/c(=C/c2ccccc2)[nH]c1=O [PLINABULIN] | 0.011 |  |  |  | 0.01 | 0.01 | 0.01 | 0.008 | 0.006 | 0.009 | 0.01 | 0.031 |  |  |  |  |  |  |  |  |
| COc1ccccc1/C=c1/[nH]c(=O)/c(=C\c2ccccc2OC)[nH]c1=O |  | Not Active | Not Active | Not Active |  |  |  |  |  |  |  |  | Not Active | Not Active |  | Not Active | Not Active | Not Active |  | Not Active |
| C=CCn1c(=O)/c(=C\c2cccc(Br)c2)[nH]c(=O)/c1=C\c1cccc(Br)c1 |  | Not Active | Not Active | Not Active |  |  |  |  |  |  |  |  | Not Active | Not Active |  | Not Active | Not Active | Not Active | Not Active | Not Active |
| C=CCn1c(=O)/c(=C\c2cccc(Cl)c2)[nH]c(=O)/c1=C\c1ccccc1OC | 5.1 |  |  |  | 5.2 | 5.2 | 4.5 | 2.7 | 1.2 | 4.6 | 5.5 | 8.9 |  |  | 4.9 |  |  |  |  |  |
| C=CCn1c(=O)/c(=C\c2ccc(F)c(Br)c2)[nH]c(=O)/c1=C\c1ccccc1OC |  | Not Active | Not Active | Not Active |  |  |  |  |  |  |  |  | Not Active | Not Active |  | Not Active | Not Active | Not Active | Not Active | Not Active |
| C=CCn1c(=O)/c(=C\c2cc(OC)c(OC)c(OC)c2)[nH]c(=O)/c1=C\c1cccc(Br)c1 |  | Not Active | Not Active | Not Active |  |  |  |  |  |  |  |  | Not Active | Not Active |  | Not Active | Not Active | Not Active | Not Active | Not Active |
| C=CCn1c(=O)/c(=C\c2cccc(F)c2)[nH]c(=O)/c1=C\c1ccccc1OC | 25.6 |  |  |  | 13.7 | 19.7 | 8.89 | 4.1 | 2.5 | 5.6 | 9.1 | 27.2 |  |  | 6.5 |  |  |  |  |  |
| C=CCn1c(=O)/c(=C\c2ccc(Cl)c(Cl)c2)[nH]c(=O)/c1=C\c1ccccc1OC |  | Not Active | Not Active | Not Active |  |  |  |  |  |  |  |  | Not Active | Not Active |  | Not Active | Not Active | Not Active | Not Active | Not Active |
| C=CCn1c(=O)/c(=C\c2ccccc2C(F)(F)F)[nH]c(=O)/c1=C\c1ccccc1OC | 14.5 |  |  |  | 6.5 | 7 | 4.6 | 2.7 | 1.5 | 5.1 | 4.6 | 9.5 |  |  | 4.4 |  |  |  |  |  |
| C=CCn1c(=O)/c(=C\c2cc(F)ccc2C)[nH]c(=O)/c1=C\c1ccccc1OC | 7.3 |  |  |  | 3.1 | 4.9 | 2.6 | 1.8 | 1 | 1.6 | 2.9 | 5.6 |  |  | 3.8 |  |  |  |  |  |
| C=CCn1c(=O)/c(=C\c2ccccc2OC)[nH]c(=O)/c1=C\c1ccccc1OC | 21.5 |  |  |  | 41.1 | 22.4 | 15.7 | 7.4 | 5.1 | 13.4 | 6.9 | 21.2 |  |  | 13.1 |  |  |  |  |  |
| COc1ccccc1/C=c1/[nH]c(=O)/c(=C\c2cccc(Cl)c2Cl)[nH]c1=O |  | Not Active | Not Active | Not Active |  |  |  |  |  |  |  |  | Not Active | Not Active |  | Not Active | Not Active | Not Active |  | Not Active |
| COc1ccccc1/C=c1\c(=O)[nH]/c(=C/c2cccc(Cl)c2Cl)c(=O)n1C | 0.3 |  |  |  | 0.2 | 0.2 | 0.2 | 0.11 | 0.1 | 0.3 | 0.2 | 0.3 |  |  |  |  |  |  |  |  |
| CC(/C=C/C(=O)NO)=C\[C@@H](C)C(=O)c1ccc(N(C)C)cc1 [TRICHOSTATIN] | 0.21 |  |  |  | 0.06 | 0.05 | 0.08 | 0.41 | 0.1 | 0.08 | 0.11 | 0.1 |  |  | 0.03 |  |  |  |  |  |
| C=CCn1c(=O)/c(=C\c2cccc(Br)c2)[nH]c(=O)/c1=C\c1ccccc1OC |  |  |  |  | 5.4 | 5.4 | 5.2 | 2.4 | 1.1 | 5.9 | 5.4 | 2.3 | Not Active |  | 5 |  |  |  |  |  |
